Measurements as given in ChEMBL document CHEMBL1147097, “Trioxaquines are new antimalarial agents active on all erythrocytic forms, including gametocytes” (Antimicrob Agents Chemother, 2007).
Calls of active or inactive are those of the source.

Columns and labels:
[1] = Ratio of LD50 for Swiss mice (Mus musculus) to ED50 for Plasmodium vinckei petteri infected mice (Mus musculus); format: functional
How it was run: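 Therapeutic index: LD50 (healthy Swiss mice, observed 60 days) divided by ED50 from the 4-day P. vinckei petteri suppressive test.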

Plasmodium falciparum [2] = assay: Antimalarial activity against chloroquine-sensitive Plasmodium falciparum F32; format: functional, organism-based
How it was run: (§1)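 Asexual P. falciparum grown in culture at 37°C under 5% CO2 and exposed to drug dilutions for 48 h. Growth inhibition measured by radioactive micromethod. IC50 read graphically from concentration vs % growth inhibition; mean of at least three independent experiments.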

Plasmodium falciparum [3] = assay: Antimalarial activity against chloroquine-sensitive Plasmodium falciparum Nigeria; format: functional, organism-based, Nigerian; how it was run: as §1
Plasmodium falciparum [4] = assay: Antimalarial activity against chloroquine-resistant Plasmodium falciparum FcB1; format: functional, organism-based; how it was run: as §1
Plasmodium falciparum [5] = assay: Antimalarial activity against chloroquine-resistant Plasmodium falciparum FcM29; format: functional, organism-based; how it was run: as §1
[6] = system: Plasmodium vinckei petteri; assay: Antimalarial activity against Plasmodium vinckei petteri infected intraperitoneally dosed Swiss Albino mice (Mus musculus); format: functional
How it was run: (§2)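 Four-day suppressive test: groups of five female Swiss albino mice infected i.p. on day 0 with 2 × 10^7 parasitized red cells, then dosed once daily for 4 days (i.p., p.o. or s.c.; DMSO vehicle, chloroquine in 0.9% NaCl). Parasitemia read on day 4 vs untreated controls; ED50/ED90 as % growth inhibition; CD50/CD90 = cure (no parasites at 60 days).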

[7] = Ratio of IC50 for HCT cells to IC50 for Plasmodium falciparum; format: functional
[8] = system: Plasmodium vinckei petteri; assay: Antimalarial activity against Plasmodium vinckei petteri infected mice (Mus musculus) at 5 mg/kg/day, peroral administered 4 days after infection for 4 days; format: functional, organism-based
How it was run: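 Established-infection test: mice infected with 10^6 P. vinckei petteri on day 0 and left untreated until day 4. Then dosed p.o. by gavage once daily in DMSO for 4 days (days 4–7). Thin blood smears taken daily before and after treatment, with follow-up for recrudescence to 60 days.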

[9] = Cytotoxicity against human HCT cells assessed as [3H]thymidine incorporation; format: cell-based
How it was run: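 HCT human colorectal tumour cells grown with 10% fetal calf serum and harvested with 0.05% trypsin-EDTA. Plated at 15 × 10^3 cells/well with drug dilutions.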

[10] = system: Plasmodium vinckei petteri; assay: Antimalarial activity against Plasmodium vinckei petteri infected orally dosed Swiss Albino mice (Mus musculus); format: functional; conditions: for ED50 / ED90: Plasmodium vinckei, po; how it was run: as §2
[11] = system: Plasmodium vinckei petteri; assay: Antimalarial activity against Plasmodium vinckei petteri infected subcutaneously dosed Swiss Albino mice (Mus musculus); format: functional; conditions: for ED50 / ED90: Plasmodium vinckei, sc; how it was run: as §2
[12] = system: Plasmodium yoelii nigeriensis; assay: Antimalarial activity against Plasmodium yoelii nigeriensis infected mice (Mus musculus) by oral dose; format: functional
How it was run: (§3)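 Four-day suppressive test with P. yoelii nigeriensis: infected mice given drug once daily for four consecutive days p.o. or s.c. (DMSO vehicle, chloroquine in 0.9% NaCl). Parasitemia compared with untreated controls. Cure was defined as no parasites detected after 60 days, with CD50 taken as the dose curing 50% of mice.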

[13] = system: Plasmodium yoelii nigeriensis; assay: Antimalarial activity against Plasmodium yoelii nigeriensis infected subcutaneously dosed mice (Mus musculus); format: functional; conditions: for ED50 / ED90: Plasmodium yoelii, sc; how it was run: as §3
Plasmodium falciparum [14] = assay: Growth inhibition after 6 hrs in chloroquine-resistant Plasmodium falciparum FcB1; format: functional, organism-based; conditions: FcB1, 6 h
How it was run: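 Plasmion-synchronized FcB1 parasites plated at ring stage and exposed to drug during successive 6-h windows of the erythrocytic cycle (one plate per period). Artemisinin tested at 7, 14, 28 nM; chloroquine at 120, 163, 232 nM; trioxaquine at 11.5, 23, 46 nM. Dilutions prepared daily.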

Plasmodium falciparum [15] = assay: Antimalarial activity against chloroquine-resistant Plasmodium falciparum W2 gametocytes (stage 2 & 3); format: functional, organism-based
How it was run: (§4)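 W2 gametocyte cultures treated with 50 mM N-acetyl-D-glucosamine for 3 or 5 days to remove asexual forms. Young (7-day) or old (13-day) cultures exposed to drug dilutions for 48 h. Giemsa thin films made and gametocytes counted per 6,000–10,000 erythrocytes. Mean of three independent experiments.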

Plasmodium falciparum [16] = assay: Antimalarial activity against chloroquine-resistant Plasmodium falciparum W2 gametocytes (stage 4 & 5); format: functional, organism-based; how it was run: as §4
Plasmodium falciparum [17] = assay: Antimalarial activity against chloroquine-resistant Plasmodium falciparum W2 asexual […]; format: functional, organism-based

CC(C)C1=C[C@H]2OC3(CCC(NCCNc4ccnc5cc(Cl)ccc45)CC3)OO[C@@]2(C)CC1 (stereo in doubt; form 5)
Ratio LD50/ED50 [1]: 23

CC(C)C1=C[C@H]2OC3(CCC(NCCNc4ccnc5cc(Cl)ccc45)CC3)OO[C@@]2(C)CC1 (stereo in doubt; form 6) [TRIOXAQUINE 3]
IC50 (Plasmodium falciparum [2]): 18 nM
IC50 (Plasmodium falciparum [3]): 18 nM
IC50 (Plasmodium falciparum [4]): 26 nM
IC50 (Plasmodium falciparum [5]): 18 nM

CC(C)C1=C[C@H]2OC3(CCC(NCCNc4ccnc5cc(Cl)ccc45)CC3)OO[C@@]2(C)CC1 (stereo in doubt; form 7) [TRIOXAQUINE 3]
IC50 (Plasmodium falciparum [2]): 7 nM
IC50 (Plasmodium falciparum [4]): 7 nM
IC50 (Plasmodium falciparum [5]): 7 nM

CC(C)C1=C[C@H]2OC3(CCC(NCCNc4ccnc5cc(Cl)ccc45)CC3)OO[C@@]2(C)CC1 (stereo in doubt; form 8) [TRIOXAQUINE 3]
IC50 (Plasmodium falciparum [2]): 11 nM
IC50 (Plasmodium falciparum [4]): 8 nM
IC50 (Plasmodium falciparum [5]): 12 nM

CC(C)C1=C[C@H]2OC3(CCC(NCCNc4ccnc5cc(Cl)ccc45)CC3)OO[C@@]2(C)CC1.O=C(O)CC(O)(CC(=O)O)C(=O)O (stereo in doubt; form 9)
ED50 [6]: 3 mg/kg/day
ED90 [6]: 8 mg/kg/day

CC(C)C1=C[C@H]2OC3(CCC(NCCNc4ccnc5cc(Cl)ccc45)CC3)OO[C@@]2(C)CC1.O=C(O)CC(O)(CC(=O)O)C(=O)O (stereo in doubt; form 10)
CD50 [6]: 7 mg/kg/day
ED50 [6]: 7 mg/kg/day
ED90 [6]: 2.5 mg/kg/day

C[C@@H]1CC[C@H]2[C@@H](C)C(=O)O[C@@H]3O[C@@]4(C)CC[C@@H]1[C@]32OO4 [ARTEMISININ]
Ratio IC50 [7]: 4370
Activity [8]: Active
IC50 (Plasmodium falciparum [2]; Plasmodium falciparum, F32): 6 nM
IC50 (Plasmodium falciparum [4]; Plasmodium falciparum, FcB1): 5 nM
IC50 (Plasmodium falciparum [5]; Plasmodium falciparum, FcM29): 8 nM
IC50 [9]: > 35000 nM
ED50 ([6]; Plasmodium vinckei, ip, read-out: ED50): 4 mg/kg/day
ED90 ([6]; Plasmodium vinckei, ip, read-out: ED90): > 5 mg/kg/day
CD50 [10]: >25 mg/kg/day
CD90 [10]: >25 mg/kg/day
ED50 [10]: 17 mg/kg/day
ED90 [10]: 30 mg/kg/day
CD50 [11]: >10 mg/kg/day
CD90 [11]: >10 mg/kg/day
ED50 [11]: 3.2 mg/kg/day
ED90 [11]: 8 mg/kg/day
CD50 [12]: 75 mg/kg/day
CD90 [12]: >100 mg/kg/day
ED50 ([12]; Plasmodium yoelii, po): 16 mg/kg/day
ED90 ([12]; Plasmodium yoelii, po): 27 mg/kg/day
CD50 [13]: 7 mg/kg/day
CD90 [13]: 23 mg/kg/day
ED50 [13]: 5 mg/kg/day
ED90 [13]: 23 mg/kg/day
IC50 (Plasmodium falciparum [14]): 15 nM

C[C@H]1[C@H](OC(=O)CCC(=O)O)O[C@@H]2O[C@@]3(C)CC[C@H]4[C@H](C)CC[C@@H]1[C@@]24OO3 [ARTESUNATE]
IC50 (Plasmodium falciparum [5]; Plasmodium falciparum, FcM29): 1.6 nM
CD50 [10]: 19 mg/kg/day
CD90 [10]: 28 mg/kg/day
ED50 [10]: 2.5 mg/kg/day
ED90 [10]: 8 mg/kg/day
CD50 [11]: 2.5 mg/kg/day
CD90 [11]: 7.5 mg/kg/day
ED50 [11]: 0.3 mg/kg/day
ED90 [11]: 0.8 mg/kg/day
IC50 (Plasmodium falciparum [15]): 72 nM
IC50 (Plasmodium falciparum [16]): 108 nM
IC50 (Plasmodium falciparum [17]): 6 nM

O=C1C(O)=C([C@H]2CC[C@H](c3ccc(Cl)cc3)CC2)C(=O)c2ccccc21 [ATOVAQUONE]
IC50 (Plasmodium falciparum [15]): 24000 nM
IC50 (Plasmodium falciparum [16]): 50400 nM
IC50 (Plasmodium falciparum [17]): 4.6 nM

CCN(CC)CCCC(C)Nc1ccnc2cc(Cl)ccc12 (centres undefined) [CHLOROQUINE]
IC50 [9]: 50000 nM
CD50 [13]: 3 mg/kg/day
CD90 [13]: 5 mg/kg/day
ED50 [13]: 3 mg/kg/day
ED90 [13]: 5 mg/kg/day

COc1cc(NC(C)CCCN)c2ncccc2c1 (centres undefined) [PRIMAQUINE]
IC50 (Plasmodium falciparum [15]): 4580 nM
IC50 (Plasmodium falciparum [16]): 1540 nM
IC50 (Plasmodium falciparum [17]): 1320 nM
